Compounds with a hit are over-represented: about 3.8% of the library has one in this group of screens.
SIRT5 block = SIRT5 desuccinylase inhibitors, primary screen, biochemical, fluorescence imaging, single point, set 5; Purified SirT5, succinyl-peptide AMC, trypsin-coupled fluorescence; AID 652115, 2013; 330,000 compounds, 1.1% hits; inhibition, % at 15 µM; in the data active = inhibition above about 15%
Target sequence (Q9NXA8 whole entry, looked up): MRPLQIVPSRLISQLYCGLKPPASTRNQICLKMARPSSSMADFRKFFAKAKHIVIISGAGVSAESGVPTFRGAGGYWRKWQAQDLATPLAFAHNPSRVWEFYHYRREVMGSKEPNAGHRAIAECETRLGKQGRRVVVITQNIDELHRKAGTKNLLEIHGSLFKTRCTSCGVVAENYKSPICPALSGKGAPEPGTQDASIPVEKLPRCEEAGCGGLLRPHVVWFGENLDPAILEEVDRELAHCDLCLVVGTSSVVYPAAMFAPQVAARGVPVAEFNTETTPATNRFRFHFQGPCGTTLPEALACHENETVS
FN deposition inh = inhibitors of fibronectin matrix deposition, primary screen, AH1F cells, Alexa488-fibronectin fluorescence, plate reader; inhibition, % at 12.6 µM; AID 743247, 2014; AH1F fibroblasts, overnight; 350,000 compounds, 0.086% hits;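 active = mean inhibition across replicates of 30% or more, regardless of how many single replicates reach that level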;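 note: positive control wells lacked labelled fibronectin entirely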
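material = AH1F fibroblast monolayer depositing Alexa488-labelled fibronectin into matrix | amount = 10000 AH1F cells/well | buffer or medium = DMEM plus 2% serum, read in PBS | incubation = 1 h cell adhesion before compound, then overnight fibronectin incubation | detection = fluorescence at 485 nm excitation, 525 nm emission | evaluation = percent inhibition as loss of matrix-bound fibronectin fluorescence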
FGF22 binding = binders of human FGF22 protein, primary screen, FGF22 synaptogenesis inhibitor project, biophysical, thermal shift, single point; activity (Tm shift, normalised), % at 9.99 µM; Fibroblast growth factor 22 (Homo sapiens), Q9HCT0; 340,000 compounds, 1.5% hits; recombinant FGF22 thermal shift, SYPRO orange fluorescence; percent of sucrose octasulfate shift, DMSO zero;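 active = mean Tm shift, scaled 0 neutral to 100 positive control, at about 1.3% or above, every replicate too, limit read from the data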
Target sequence (Q9HCT0 whole entry, looked up): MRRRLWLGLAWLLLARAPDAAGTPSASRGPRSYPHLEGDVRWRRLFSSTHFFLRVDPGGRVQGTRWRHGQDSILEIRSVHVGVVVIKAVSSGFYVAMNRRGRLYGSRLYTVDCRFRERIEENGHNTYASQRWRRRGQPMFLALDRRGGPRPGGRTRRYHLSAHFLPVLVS
DENV2 CPE rescue = inhibitors of DENV2 cytopathic effect, primary screen, cell-based, plate reader, single concentration; CPE inhibition, % at 9.99 µM; DENV2-infected cells, cytopathic effect rescue; 350,000 compounds, 1.7% hits; AID 651640, 2012; in the data active = CPE inhibition above about 20%, passing the limit was not always enough; tested in BHK-21 cells;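 note: 0% = median of neutral control wells and 100% = median of positive control wells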
ARNT-TACC3 inh = disruptors of ARNT/TACC3 protein interaction, primary screen, biochemical, AlphaScreen, single concentration; AlphaScreen His-ARNT PAS-B/GST-TACC3 binding, luminescence; TACC3 fragment carries E629A point mutation; inhibition, % at 9.99 µM; 390,000 compounds, 0.66% hits; AID 623870, 2012;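 active = mean inhibition of replicates at least 50% and at least half of replicates each reaching 50%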;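 note: 0% = complete ARNT plus TACC3 wells and 100% = ARNT alone without TACC3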
XiGFP reactiv = activators of inactive X chromosome reactivation, primary screen, imaging, XiGFP fibroblasts, GFP high-content imaging, set 2 | XiGFP mouse fibroblasts, % GFP-positive cells imaging, 3 d; cells co-treated with 5-aza-dC sensitizer; scaled so ellipticine positive control = 100% | activation, % at 7.58 µM | 360,000 compounds, 0.055% hits | AID 743238, 2013;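 active = mean normalized replicate activation at least 10% and every replicate at or above 10%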;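 note: 0% = median of on-plate neutral control wells and 100% = ellipticine 6 µM median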
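Material: XiGFP fibroblasts, SV40-immortalized; Buffer or medium: DMEM containing 5-aza-dC; Compound dosing: single point; Times: 3 days compound exposure.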
An asterisk follows results filed as active; ? = inconclusive; · = not tested or not shown; ! = not active in a repeat.

SMILES	SIRT5 block	FN deposition inh	FGF22 binding	DENV2 CPE rescue	ARNT-TACC3 inh	XiGFP reactiv
CC1CCCC(NC(=O)COC(=O)c2cc3ccccc3oc2=O)C1C (configuration not stated)	1	-2	0	7	-13	0
COc1ccc(-c2csc(C(NC(C)=O)c3cccc(F)c3)n2)cc1 (configuration not stated)	·	-8	0	-7	·	0
COc1ccc(S(=O)(=O)Nc2ccc3c(c2)CC(=O)N([C@H](C)CO)C[C@H](C)[C@H](CN(C)S(=O)(=O)c2ccc(Cl)cc2)O3)cc1	5	·	0	-10	0	-1
Cc1ccc(S(=O)(=O)Nc2ccc3c(c2)CC(=O)N([C@@H](C)CO)C[C@@H](C)[C@H](CN(C)Cc2ccc(Oc4ccccc4)cc2)O3)cc1	22*	·	0	-26	21	0
C[C@H]1CN([C@@H](C)CO)C(=O)c2ccccc2-c2ccccc2CO[C@@H]1CN(C)C(=O)c1ccc(F)cc1	1	-18	0	-2	-3	-1
CN1C(=O)c2cc(NC(=O)C3CC3)ccc2OC[C@@H]2O[C@@H](CC(=O)NCc3cccc(F)c3)CC[C@H]21	·	-42	0	-2	-15	0
Cc1nc2ccccc2c2oc(C(=O)NCCN3CCN(C)CC3)cc12	·	-2	0	22*	31	0
CCC(=O)N1[C@H](CN(C)C(C)=O)[C@H](c2ccc(-c3cccnc3)cc2)[C@@H]1CO	5	-7	0	29*	6	0
COc1cc(/C=C/C(=O)OCC(=O)Nc2cccc(F)c2)ccc1O	·	1	45*	4	-3	0
C[C@@H]1CCCCO[C@H](CN(C)C(=O)CCCN(C)C)[C@@H](C)CN([C@H](C)CO)C(=O)c2cc(NC(=O)CCC(F)(F)F)ccc2O1	0	·	1.5*	·	-4	-1
C/C=C/c1cnc2c(c1)C(=O)N([C@H](C)CO)C[C@H](C)[C@H](CN(C)S(=O)(=O)c1ccccc1)O2	0	-9	0	79*	-3	-1
CCCCNC(=NCc1cccc(C(F)(F)F)c1)Nc1ccccc1	20*	8	0	-1	4	0
C[C@@H]1CN([C@@H](C)CO)C(=O)c2cc(NS(=O)(=O)c3ccccc3)ccc2O[C@@H](C)CCCCO[C@H]1CN(C)S(=O)(=O)c1ccc(F)cc1	12	·	0	-3	1	0
CC(NC(=O)c1ccncc1)C(c1cccs1)N1CCOCC1 (configuration not stated)	20*	·	0	-9	23	·
O=C(Nc1nnc(Cc2ccc(Cl)cc2)s1)C1CCCO1 (configuration not stated)	-4	-4	43*	2	2	0
CO[C@H]1CN(C)C(=O)c2cc(NC(C)=O)ccc2OC[C@@H](C)N(CCC(F)(F)F)C[C@H]1C	16*	-4	0	-3	-15	0
CCc1nnc(NS(=O)(=O)c2ccc(NC(=O)c3ccccc3OC)cc2)s1	0	2	0	?	0	0
COC(=O)c1ccc(CSc2nc3sc(C(=O)O)c(C)c3c(=O)[nH]2)cc1	6	-1	0	-2	·	0
Cc1ccc2nc(-c3ccc(NC(=S)NC(=O)C(C)C)cc3)sc2c1	-2	·	0	-3	-12	·
CN(C)C(=O)c1ccc(-c2ccc([C@H]3[C@H](CO)N4CCCCN(C(=O)C5CC5)C[C@@H]34)cc2)cc1	2	·	0	1	-5	0
C[C@H](CO)N1C[C@H](C)[C@H](CN(C)C)Oc2cc(C3=CCCCC3)ccc2S1(=O)=O	·	·	·	·	·	-1
C[C@@H]1CN([C@H](C)CO)C(=O)c2cccc(NC(=O)Nc3ccccc3)c2O[C@@H]1CN(C)Cc1ccc(C(=O)O)cc1	-4	·	0	16	11	-1
C/C(=N\NC(=O)C1CC1c1ccccc1)c1cccc([N+](=O)[O-])c1 (configuration not stated)	·	·	·	·	4	·
O=C(C1CCC1)N1CC2(C1)[C@H](c1ccccc1)[C@@H](CO)N2Cc1ccc(Cl)cc1	4	-1	·	-1	·	0
CC(C)C#Cc1ccc([C@H]2[C@H](CO)N3C(=O)CN(C(=O)c4ccc5c(c4)OCO5)C[C@@H]23)cc1	-4	9	·	11	·	0
SMILES	SIRT5 block	FN deposition inh	FGF22 binding	DENV2 CPE rescue	ARNT-TACC3 inh	XiGFP reactiv
COc1ccc(NC(=O)N(C)C[C@@H]2OCCCC[C@H](C)Oc3ccc(NC(=O)c4ccccc4)cc3C(=O)N([C@@H](C)CO)C[C@@H]2C)cc1	3	4	0	-6	-5	0
C[C@H](CO)N1C[C@H](C)[C@@H](CN(C)Cc2ccccc2)Oc2c(NS(=O)(=O)c3cn(C)cn3)cccc2C1=O	-7	-6	0	30*!	-3	0
CO[C@H]1CN(C)C(=O)c2cc(NC(=O)c3ccc(F)cc3)ccc2OC[C@@H](C)NC[C@H]1C	·	3	·	·	-3	0
O=C(NCc1ccccc1)[C@@H]1N[C@@H]2c3ccc(-c4ccccc4)c(=O)n3C[C@@H]2[C@H]1CO	-20	·	0	-4	26	0
CCNC(=O)[C@H]1[C@H](CO)[C@H]2Cn3c(ccc(/C=C/c4ccccc4)c3=O)[C@@H]1N2C(=O)c1ccncc1	-29	2	0	1	-9	0
CC1=C(C(=O)N(C(C)C)C(C)C)CC(CC(=O)NC2CCCCC2)C(=O)N1Cc1ccccc1 (configuration not stated)	2	-15	0	-1	·	0
COc1ccc(CNC(=O)/C=C/c2ccc(S(=O)(=O)N3CCOCC3)cc2)cc1	3	0	0	5	-4	0
C[C@H]1[C@H](c2ccccc2)C[C@@H](C(=O)O)C1(C)C	·	-8	0	40*	-1	0
C[C@@H]1CN([C@@H](C)CO)C(=O)Cc2cc(NS(=O)(=O)c3ccc(Cl)cc3)ccc2O[C@@H]1CN(C)C	0	·	0	-3	-11	-1
Cn1cccc1C(=O)NC(=O)COC(=O)CNS(=O)(=O)c1ccc(Br)cc1	·	·	·	·	0	·
CCC(=O)N1CC2(C1)[C@@H](c1ccc(-c3cccc(F)c3)cc1)[C@@H](CO)N2CC1CC1	-1	·	0	20*	·	0
CC(=O)N1[C@H](CO)[C@H](c2ccc(-c3cccnc3)cc2)[C@H]1CNC(=O)C1CC1	-2	·	·	47*	·	0
CNC(=O)C[C@@H]1CC[C@@H]2[C@H](COc3ccc(NC(=O)c4ccc(F)cc4)cc3C(=O)N2C)O1	·	-12	·	·	·	0

Screening results: PubChem, Broad Institute
